Results on 3 molecules are retold here after ChEMBL document CHEMBL1126893, “Synthesis and CLOGP correlation of imidooxy anticonvulsants” (J Med Chem, 1993).

Common to all, as to assay type: functional
Assay [1] deals with Mus musculus. Briefly: Time of peak effect of toxicity of compound was measured by both MES and sc Met test in mice. Summed up: (§1)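 Phase II quantification in mice after ip dosing. ED50 (scMet or MES) measured at the time of peak effect. TD50 (rotorod neurologic deficit) measured at the time of peak neurologic deficit. Medians and 95% confidence limits by the Litchfield-Wilcoxon method. Protective index = TD50/ED50. Time of peak effect determined in the MES or scMet test.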

Assay [2] deals with Mus musculus. The assay can be described thus: Effective dose was measured in mouse by maximal electroshock method by ip administration. Summed up:
as §1

Assay [3] relates to Mus musculus. Briefly: Time of peak effect of activity of compound was measured by both MES and sc Met test in mice. Put shortly:
as §1

The species named for assay [4] is Mus musculus. Briefly: Time of peak effect of activity of compound was measured by MES test in mice. Summed up: as §1
For assay [5], the system named is Mus musculus. The assay can be described thus: Elevation of threshold for electroshock induced seizures in mice was measured by po administration after 0.5 hr at the dose of 400 mg/kg; 2/5. Summed up:
(§2)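 Maximal electroshock test in male CF1 mice (23-34 g). Compound given as a 0.5% methylcellulose suspension ip or po, with testing at 0.5 h after several doses. Endpoint is protection from tonic hind limb extension.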

For assay [6], the species on record is Mus musculus. The assay can be described thus: Time of peak effect of toxicity of compound was measured by MES test in mice. Put shortly: as §1
For assay [7], the system named is Mus musculus. Briefly: Elevation of threshold for electroshock induced seizures in mice was measured by ip administration after 0.5 hr at the dose of 60 mg /kg. Put shortly:
(§3)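 Elevation of maximal (tonic extension) electroshock seizure threshold in male CF1 mice (23-34 g). Compound given ip as a 0.5% methylcellulose suspension at 60, 80 and 90 mg/kg, with testing at 0.5 h. Read-out is % elevation of threshold. TID20 is the dose raising the threshold by 20%.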

In assay [8] the test system is Mus musculus. Briefly: Elevation of threshold for electroshock induced seizures in mice was measured by ip administration after 0.5 hr at the dose of 90 mg/kg. Conditions: route intraperitoneal. Summed up:
as §3

The species entered for assay [9] is Mus musculus. The assay can be described thus: ED50 value of compound was expressed as dose protecting 50% of mice from tonic hind limb extension. Conditions: Hindlimb. Summed up:
as §2

For assay [10], the species on record is Mus musculus. Briefly: Protective index (TD50/ED50) value in MES test in mice.
Assay [11] has as its system Mus musculus. Briefly: Elevation of threshold for electroshock induced seizures in mice was measured by po administration after 0.5 hr at the dose of 200 mg/kg; 1/8. Summed up:
as §2

For assay [12], the species on record is Mus musculus. Briefly: TID20 was measured by MES test in mice. Summed up: as §3
Assay [13] has as its system Mus musculus. Briefly: Elevation of threshold for electroshock induced seizures in mice was measured by po administration after 0.5 hr at the dose of 300 mg/kg; 2/8. Summed up: as §2
The test system of assay [14] is Mus musculus. Briefly: Effective dose was measured in mouse by maximal electroshock method by ip administration; 100-122. Summed up:
as §1

In assay [15] the test system is Mus musculus. Briefly: Elevation of threshold for electroshock induced seizures in mice was measured by ip administration after 0.5 hr at the dose of 80 mg /kg. Summed up: as §3
In assay [16] the test system is Mus musculus. The assay can be described thus: Anticonvulsant activity was measured by rotarod toxicity test on mice at 30 min at the dose of 300 mg/kg; number of animals protected/number of animals tested 4/4. (The rotarod test checks motor coordination on a turning rod.)
Assay [17] has as its system Mus musculus. Briefly: Anticonvulsant activity was measured by subcutaneous pentylenetetrazole test on mice at 4 hr at the dose of 300 mg/kg; number of animals protected/number of animals tested 0/1.
Assay [18] relates to Mus musculus. Briefly: Anticonvulsant activity was measured by subcutaneous maximal electroshock test on mice at 1 hr at the dose of 100 mg/kg; number of animals protected/number of animals tested 1/2.
For assay [19], the system named is Mus musculus. Briefly: Anticonvulsant activity was measured by rotarod toxicity test on mice at 0.25 hr at the dose of 100 mg/kg; number of animals protected/number of animals tested 0/4.
Assay [20] relates to Mus musculus. The assay can be described thus: Anticonvulsant activity was measured by subcutaneous pentylenetetrazole test on mice at 30 min at the dose of 300 mg/kg; number of animals protected/number of animals tested 1/1.
Assay [21] has as its system Mus musculus. The assay can be described thus: Anticonvulsant activity was measured by rotarod toxicity test on mice at 4 h at the dose of 300 mg/kg; number of animals protected/number of animals tested 0/2.
Assay [22] has as its system Mus musculus. The assay can be described thus: Anticonvulsant activity was measured by subcutaneous pentylenetetrazole test on mice at 1 hr at the dose of 100 mg/kg; number of animals protected/number of animals tested 0/2.
Assay [23] concerns Mus musculus. The assay can be described thus: Anticonvulsant activity was measured by maximal electroshock test on mice at 0.25 hr at the dose of 100 mg/kg; number of animals protected/number of animals tested 2/2. For orientation: Protection in the maximal electroshock model is a classic sign of anticonvulsant action.
Assay [24] has as its system Mus musculus. Briefly: Anticonvulsant activity was measured by subcutaneous pentylenetetrazole test on mice at 0.25 hr at the dose of 100 mg/kg; number of animals protected/number of animals tested 2/2.
Assay [25] has as its system Mus musculus. The assay can be described thus: Anticonvulsant activity was measured by rotarod toxicity test on mice at 1 hr at the dose of 100 mg/kg; number of animals protected/number of animals tested 0/4.
Assay [26] concerns Mus musculus. The assay can be described thus: Anticonvulsant activity was measured by maximal electroshock test on mice at 4 h at the dose of 300 mg/kg; number of animals protected/number of animals tested 0/1.
The species entered for assay [27] is Mus musculus. The assay can be described thus: Protective index (TD50/ED50) value in scMET test in mice. Put shortly: as §1
The test system of assay [28] is Mus musculus. Briefly: Anticonvulsant activity was measured by maximal electroshock test on mice at 30 min at the dose of 300 mg/kg; number of animals protected/number of animals tested 1/1.

Where only a bound is given, the exact number is not on record here.

For orientation: ED50 means the dose at which the effect has come halfway, by size or by number of responders. A higher ED50 goes with a need for a large dose. Turning to `NC(=O)N1c2ccccc2C=Cc2ccccc21` [CARBAMAZEPINE], the TPE with Mus musculus [1] and in the assay on Mus musculus [3] was 0.25 throughout. For the same molecule, the ED50 with Mus musculus [2] amounted to 8.8 mg/kg.
Consider `O=C1CC2(CCCC2)C(=O)N1OCc1ccccc1`, for which the TPE stood at 0.25 in the assay filed under Mus musculus [4] and 4 toxicity in the assay filed under Mus musculus [6]. Moreover, the “No. of mice protected/tested” value was 2 in the assay with Mus musculus [5], 1 with Mus musculus [11] and 2 in the assay on Mus musculus [13]. For the same molecule, the Elevation of threshold in the assay on Mus musculus [7] is given as 14%; with Mus musculus [8], 28%; in the assay with Mus musculus [15], 26%. For the same molecule, the 50% effective dose (ED50) in the assay filed under Mus musculus [9] is 494 mg/kg; in the assay with Mus musculus [14], 111 mg/kg. In addition, the PI in the assay filed under Mus musculus [10] was above 4.5. Further, the TID20 in the assay listed under Mus musculus [12] turned out to be 71 mg/kg.
Consider `O=C1CC2(CCCC2)C(=O)N1OCc1ccccc1Br`, for which the Ratio in the assay on Mus musculus [16] came out at 4; with Mus musculus [17], 0; in the assay with Mus musculus [18] it was 1; in the assay with Mus musculus [19], 0; in the assay on Mus musculus [20], 1; in the assay with Mus musculus [21] it was 0. Further, the Ratio is listed as 0 with Mus musculus [22]; 2 in the assay with Mus musculus [23]; 2 in the assay with Mus musculus [24]; 0 in the assay with Mus musculus [25]; 0 in the assay with Mus musculus [26]; 1 with Mus musculus [28]. In addition, the TPE with Mus musculus [1] and with Mus musculus [3] was 0.25 in each case. Further, the PI in the assay filed under Mus musculus [10] is 2.3; in the assay listed under Mus musculus [27], 1.7.
